Calls of active or inactive are those of the source. The calls are words filed in the database; no cut-off is given here.
How the values were obtained:
[1] = target: Protein arginine N-methyltransferase 3 (Homo sapiens, UniProt O60678); experiment: Inhibition of human PRMT3 using biotin-tagged Histone H4 and 3H-SAM as substrate at 10 uM incubated for 1 hrs by TopCount scintillation proximity assay relative to control
Outline: (§1)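 Human methyltransferase panel, radiometric assays. Each compound tested at a single 10 μM concentration in triplicate. Enzymes inhibited by more than 50% were taken on to concentration–response.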

[2] = target: Histone-lysine N-methyltransferase KMT5C (Homo sapiens) (UniProt Q86Y97); experiment: Inhibition of human SUV420H2 using Biotin-tagged H4K20me1 and 3H-SAM as substrate at 10 uM incubated for 1 hrs by TopCount scintillation proximity assay relative to control
Sequence of Histone-lysine N-methyltransferase KMT5C (Homo sapiens) (Q86Y97 whole entry, looked up): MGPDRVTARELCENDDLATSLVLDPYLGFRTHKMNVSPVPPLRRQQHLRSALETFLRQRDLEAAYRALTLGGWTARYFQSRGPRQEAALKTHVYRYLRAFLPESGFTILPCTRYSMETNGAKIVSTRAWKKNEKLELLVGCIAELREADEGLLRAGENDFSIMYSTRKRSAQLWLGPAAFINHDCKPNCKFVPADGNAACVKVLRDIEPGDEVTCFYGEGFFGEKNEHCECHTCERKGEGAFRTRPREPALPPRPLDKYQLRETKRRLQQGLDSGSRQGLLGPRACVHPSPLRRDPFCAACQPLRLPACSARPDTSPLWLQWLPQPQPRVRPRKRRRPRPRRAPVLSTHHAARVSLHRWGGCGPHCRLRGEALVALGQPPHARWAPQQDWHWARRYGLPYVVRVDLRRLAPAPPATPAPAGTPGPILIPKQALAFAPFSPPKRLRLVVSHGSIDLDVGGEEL
Outline: (§2)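 Selectivity panel against human SAM-dependent methyltransferases, radiometric format. Single test concentration of 10 μM, triplicate, read as percent inhibition.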

[3] = target: Histone-lysine N-methyltransferase NSD3 (Homo sapiens) (UniProt Q9BZ95); experiment: Inhibition of human NSD3 using chicken nucleosome and 3H-SAM as substrate at 10 uM incubated for 1 hrs by TopCount scintillation proximity assay relative to control; outline: as §1
Sequence of Histone-lysine N-methyltransferase NSD3 (Homo sapiens) (Q9BZ95 whole entry): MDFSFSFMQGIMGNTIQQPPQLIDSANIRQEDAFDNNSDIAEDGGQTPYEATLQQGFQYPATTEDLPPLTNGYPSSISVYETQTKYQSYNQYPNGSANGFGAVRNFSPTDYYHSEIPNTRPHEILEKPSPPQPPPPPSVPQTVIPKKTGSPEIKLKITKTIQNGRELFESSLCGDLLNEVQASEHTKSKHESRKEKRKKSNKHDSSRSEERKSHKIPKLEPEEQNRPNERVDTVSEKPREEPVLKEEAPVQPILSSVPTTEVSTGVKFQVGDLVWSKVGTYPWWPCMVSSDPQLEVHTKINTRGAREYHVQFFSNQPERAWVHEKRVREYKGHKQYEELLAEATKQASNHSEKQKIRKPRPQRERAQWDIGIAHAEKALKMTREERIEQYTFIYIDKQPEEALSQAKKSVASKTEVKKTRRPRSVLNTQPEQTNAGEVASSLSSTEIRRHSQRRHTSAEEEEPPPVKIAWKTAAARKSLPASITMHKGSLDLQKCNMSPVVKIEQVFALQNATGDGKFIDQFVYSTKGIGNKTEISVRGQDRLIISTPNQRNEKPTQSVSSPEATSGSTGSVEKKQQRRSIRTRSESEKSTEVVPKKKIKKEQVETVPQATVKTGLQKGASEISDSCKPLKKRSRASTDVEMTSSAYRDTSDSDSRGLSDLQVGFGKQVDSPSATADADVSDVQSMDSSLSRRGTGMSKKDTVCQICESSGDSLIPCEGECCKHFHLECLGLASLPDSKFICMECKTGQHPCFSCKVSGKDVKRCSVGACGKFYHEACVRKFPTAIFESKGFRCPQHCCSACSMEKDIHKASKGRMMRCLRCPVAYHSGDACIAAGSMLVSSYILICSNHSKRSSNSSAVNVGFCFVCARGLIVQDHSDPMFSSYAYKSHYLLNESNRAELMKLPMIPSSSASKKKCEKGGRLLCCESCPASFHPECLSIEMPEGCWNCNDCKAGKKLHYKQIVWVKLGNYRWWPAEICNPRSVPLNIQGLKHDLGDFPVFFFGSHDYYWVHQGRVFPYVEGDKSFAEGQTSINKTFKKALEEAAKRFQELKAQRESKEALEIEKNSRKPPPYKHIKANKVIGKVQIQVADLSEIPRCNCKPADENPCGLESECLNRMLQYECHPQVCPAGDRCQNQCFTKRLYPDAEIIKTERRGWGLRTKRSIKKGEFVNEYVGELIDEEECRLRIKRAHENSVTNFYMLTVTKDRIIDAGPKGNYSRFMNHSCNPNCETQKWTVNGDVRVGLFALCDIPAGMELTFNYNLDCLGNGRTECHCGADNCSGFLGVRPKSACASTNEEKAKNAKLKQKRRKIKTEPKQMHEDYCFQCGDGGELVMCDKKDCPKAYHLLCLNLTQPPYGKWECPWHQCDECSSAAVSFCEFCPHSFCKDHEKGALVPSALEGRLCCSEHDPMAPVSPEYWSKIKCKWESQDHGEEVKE

[4] = Aggregation property of the compound in KPi buffer at pH 7.0 assessed as formation of colloid-like particles by dynamic light scattering analysis; format: physicochemical
Outline: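 Compounds diluted as 8-point half-log series in filtered 50 mM KPi, pH 7.0, with 1% v/v DMSO final. Particles detected by dynamic light scattering, triplicate at each concentration. CAC taken as the intersection of separate nonlinear fits to aggregating (>10^6 scattering intensity) and non-aggregating data.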

[5] = target: Protein arginine N-methyltransferase 8 (Homo sapiens) (UniProt Q9NR22); experiment: Inhibition of human PRMT8 using biotin-tagged Histone H4 and 3H-SAM as substrate at 10 uM incubated for 1 hrs by TopCount scintillation proximity assay relative to control; outline: as §1
Sequence of Protein arginine N-methyltransferase 8 (Homo sapiens) (Q9NR22 2-394 limits assumed): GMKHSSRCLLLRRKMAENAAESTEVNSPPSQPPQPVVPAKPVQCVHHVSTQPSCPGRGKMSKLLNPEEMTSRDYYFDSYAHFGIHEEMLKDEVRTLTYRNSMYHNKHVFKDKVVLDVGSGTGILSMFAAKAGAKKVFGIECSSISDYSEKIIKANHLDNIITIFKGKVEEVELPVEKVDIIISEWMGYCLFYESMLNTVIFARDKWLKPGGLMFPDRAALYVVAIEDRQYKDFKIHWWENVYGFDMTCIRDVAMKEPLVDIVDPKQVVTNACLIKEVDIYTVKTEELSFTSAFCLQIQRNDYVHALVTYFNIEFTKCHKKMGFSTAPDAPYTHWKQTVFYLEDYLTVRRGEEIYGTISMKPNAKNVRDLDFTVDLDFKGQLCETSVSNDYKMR

[6] = target: Histone-lysine N-methyltransferase PRDM9 (Homo sapiens) (UniProt Q9NQV7); experiment: Inhibition of human PRDM9 using biotin-tagged Histone H3 and 3H-SAM as substrate at 10 uM incubated for 1 hrs by TopCount scintillation proximity assay relative to control; outline: as §1
[7] = target: Histone-lysine N-methyltransferase SETD7 (Homo sapiens) (UniProt Q8WTS6); experiment: Inhibition of human SETD7 using biotin-tagged Histone H3 and 3H-SAM as substrate at 10 uM incubated for 1 hrs by TopCount scintillation proximity assay relative to control; outline: as §2
[8] = target: RNA 5'-monophosphate methyltransferase (Homo sapiens) (UniProt Q7Z5W3); experiment: Inhibition of human BCDIN3D using biotin-tagged microRNA-145 and 3H-SAM as substrate at 10 uM incubated for 1 hrs by TopCount scintillation proximity assay relative to control; outline: as §1
Sequence of RNA 5'-monophosphate methyltransferase (Homo sapiens) (Q7Z5W3 whole entry): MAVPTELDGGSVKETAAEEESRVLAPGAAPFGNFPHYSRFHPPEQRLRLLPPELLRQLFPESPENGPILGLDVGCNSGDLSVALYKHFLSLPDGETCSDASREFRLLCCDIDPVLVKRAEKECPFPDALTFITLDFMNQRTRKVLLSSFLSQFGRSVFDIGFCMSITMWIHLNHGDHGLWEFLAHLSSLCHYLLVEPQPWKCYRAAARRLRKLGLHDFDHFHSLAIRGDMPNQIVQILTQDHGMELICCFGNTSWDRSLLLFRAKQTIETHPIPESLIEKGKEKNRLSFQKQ

[9] = target: Replicase polyprotein 1ab (Severe acute respiratory syndrome coronavirus 2) (UniProt P0DTD1); experiment: Competitive inhibition of N-terminal 6His/SUMO-tagged SARS-CoV-2 NSP14 expressed in Escherichia coli Rosetta 2 (DE3) PlysS cells using 5'GpppACCCCCCCCC-Biotin 3' and 3H-SAM as substrates at increasing concentration incubated for 30 mins by TopCount scintillation proximity assay
Outline: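 Competition pattern read from IC50 shifts. […] Separately, SAM fixed at 1.25 μM (5× Km) with RNA varied up to 0.5 μM (10× Km). A linear rise of IC50 with substrate concentration was taken as competitive inhibition.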

[10] = target: Replicase polyprotein 1ab (Severe acute respiratory syndrome coronavirus 2, UniProt P0DTD1); experiment: Inhibition of N-terminal 6His/SUMO-tagged SARS-CoV-2 NSP14 expressed in Escherichia coli Rosetta 2 (DE3) PlysS cells using 5'GpppACCCCCCCCC-Biotin 3' and 3H-SAM as substrates incubated for 30 mins by TopCount scintillation proximity assay
[11] = target: Histone-lysine N-methyltransferase NSD2 (Homo sapiens) (UniProt O96028); experiment: Inhibition of human NSD2 using chicken nucleosome and 3H-SAM as substrate at 10 uM incubated for 1 hrs by TopCount scintillation proximity assay relative to control; outline: as §1
[12] = target: Histone-lysine N-methyltransferase 2C (Homo sapiens) (UniProt Q8NEZ4); experiment: Inhibition of human MLL3 using biotin-tagged Histone H3 and 3H-SAM as substrate at 10 uM incubated for 1 hrs by TopCount scintillation proximity assay relative to control; outline: as §1
[13] = target: Histone-lysine N-methyltransferase, H3 lysine-79 specific (Homo sapiens, UniProt Q8TEK3); experiment: Inhibition of human DOT1L using chicken nucleosome and 3H-SAM as substrate at 10 uM incubated for 1 hrs by TopCount scintillation proximity assay relative to control; outline: as §1
[14] = target: Replicase polyprotein 1ab (Severe acute respiratory syndrome coronavirus 2) (UniProt P0DTD1); experiment: Non-covalent inhibition of N-terminal 6His/SUMO-tagged SARS-CoV-2 NSP14 expressed in Escherichia coli Rosetta 2 (DE3) PlysS cells using 5'GpppACCCCCCCCC-Biotin 3' and 3H-SAM as substrates incubated for 30 mins by TopCount scintillation proximity assay
Outline: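 Radiometric N7-MTase assay tracking [3H]-methyl transfer from SAM onto the cap of […] RNA, run with 0.01% v/v Triton X-100. Concentration–response in triplicate to give IC50.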

[15] = target: Protein arginine N-methyltransferase 1 (Homo sapiens, UniProt Q99873); experiment: Inhibition of human PRMT1 using biotin-tagged Histone H4 and 3H-SAM as substrate at 10 uM incubated for 1 hrs by TopCount scintillation proximity assay relative to control; outline: as §1
Sequence of Protein arginine N-methyltransferase 1 (Q99873 whole entry, looked up): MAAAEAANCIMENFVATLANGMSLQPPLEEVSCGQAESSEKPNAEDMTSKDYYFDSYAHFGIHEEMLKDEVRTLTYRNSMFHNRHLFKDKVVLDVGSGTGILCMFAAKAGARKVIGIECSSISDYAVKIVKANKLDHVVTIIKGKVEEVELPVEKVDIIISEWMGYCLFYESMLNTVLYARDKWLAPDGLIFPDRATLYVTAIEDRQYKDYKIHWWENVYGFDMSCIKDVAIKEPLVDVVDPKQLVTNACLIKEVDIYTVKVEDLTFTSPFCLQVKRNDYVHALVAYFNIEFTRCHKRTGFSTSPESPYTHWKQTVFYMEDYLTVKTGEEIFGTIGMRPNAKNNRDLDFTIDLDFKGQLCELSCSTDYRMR

[16] = target: Histone-lysine N-methyltransferase KMT5B (Homo sapiens) (UniProt Q4FZB7); experiment: Inhibition of human SUV420H1 using Biotin-tagged H4K20me1 and 3H-SAM as substrate at 10 uM incubated for 1 hrs by TopCount scintillation proximity assay relative to control; outline: as §2
Sequence of Histone-lysine N-methyltransferase KMT5B (Homo sapiens) (Q4FZB7 whole entry, looked up): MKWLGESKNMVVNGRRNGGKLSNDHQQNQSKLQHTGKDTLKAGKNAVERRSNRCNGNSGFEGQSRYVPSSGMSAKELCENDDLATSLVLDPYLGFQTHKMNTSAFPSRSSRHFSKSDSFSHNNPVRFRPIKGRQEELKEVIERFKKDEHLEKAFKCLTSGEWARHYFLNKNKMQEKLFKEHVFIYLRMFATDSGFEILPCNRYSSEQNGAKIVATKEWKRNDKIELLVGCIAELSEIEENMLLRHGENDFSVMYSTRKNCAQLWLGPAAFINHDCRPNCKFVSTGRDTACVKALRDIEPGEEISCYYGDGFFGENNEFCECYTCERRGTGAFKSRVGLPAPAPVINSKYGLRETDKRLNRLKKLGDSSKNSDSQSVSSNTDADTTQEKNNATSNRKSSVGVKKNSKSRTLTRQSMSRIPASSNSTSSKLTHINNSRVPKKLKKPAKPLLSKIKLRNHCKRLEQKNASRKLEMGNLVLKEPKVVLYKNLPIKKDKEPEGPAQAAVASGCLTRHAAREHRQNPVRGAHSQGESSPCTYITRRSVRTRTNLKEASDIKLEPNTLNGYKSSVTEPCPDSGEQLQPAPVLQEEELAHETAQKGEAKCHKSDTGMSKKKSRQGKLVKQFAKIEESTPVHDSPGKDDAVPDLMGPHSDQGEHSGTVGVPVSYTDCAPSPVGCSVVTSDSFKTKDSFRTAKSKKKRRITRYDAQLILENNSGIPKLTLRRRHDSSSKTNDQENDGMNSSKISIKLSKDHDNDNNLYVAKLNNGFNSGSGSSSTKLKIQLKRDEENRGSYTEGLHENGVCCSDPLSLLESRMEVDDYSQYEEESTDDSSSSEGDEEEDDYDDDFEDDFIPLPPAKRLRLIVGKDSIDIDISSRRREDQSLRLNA

[17] = target: Histone-lysine N-methyltransferase EHMT1 (Homo sapiens) (UniProt Q9H9B1); experiment: Inhibition of human GLP using biotin-tagged Histone H3 and 3H-SAM as substrate at 10 uM incubated for 1 hrs by TopCount scintillation proximity assay relative to control; outline: as §1
[18] = organism: Homo sapiens; experiment: Inhibition of MDH (unknown origin) using oxaloacetic acid as substrate preincubated with compound for 5 mins followed by substrate addition and measured after 1.5 min in the presence of NADH by absorbance based plate reader analysis; settings: time 6.5 min
Outline: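 MDH assay at room temperature in 50 mM KPi, pH 7.0, with 1% v/v DMSO final. Compound preincubated 5 min with 2 nM enzyme. Reaction started with 200 μM NADH plus 200 μM oxaloacetic acid, and absorbance followed at 340 nm for 1 min 30 s. Initial rate divided by the DMSO control rate. Single top concentration in triplicate; eight-point half-log curves in triplicate where inhibition exceeded 40%.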

[19] = target: Histone-lysine N-methyltransferase EHMT2 (Homo sapiens) (UniProt Q96KQ7); experiment: Inhibition of human G9a using biotin-tagged Histone H3 and 3H-SAM as substrate at 10 uM incubated for 1 hrs by TopCount scintillation proximity assay relative to control; outline: as §1
Sequence of Histone-lysine N-methyltransferase EHMT2 (Homo sapiens) (Q96KQ7 whole entry): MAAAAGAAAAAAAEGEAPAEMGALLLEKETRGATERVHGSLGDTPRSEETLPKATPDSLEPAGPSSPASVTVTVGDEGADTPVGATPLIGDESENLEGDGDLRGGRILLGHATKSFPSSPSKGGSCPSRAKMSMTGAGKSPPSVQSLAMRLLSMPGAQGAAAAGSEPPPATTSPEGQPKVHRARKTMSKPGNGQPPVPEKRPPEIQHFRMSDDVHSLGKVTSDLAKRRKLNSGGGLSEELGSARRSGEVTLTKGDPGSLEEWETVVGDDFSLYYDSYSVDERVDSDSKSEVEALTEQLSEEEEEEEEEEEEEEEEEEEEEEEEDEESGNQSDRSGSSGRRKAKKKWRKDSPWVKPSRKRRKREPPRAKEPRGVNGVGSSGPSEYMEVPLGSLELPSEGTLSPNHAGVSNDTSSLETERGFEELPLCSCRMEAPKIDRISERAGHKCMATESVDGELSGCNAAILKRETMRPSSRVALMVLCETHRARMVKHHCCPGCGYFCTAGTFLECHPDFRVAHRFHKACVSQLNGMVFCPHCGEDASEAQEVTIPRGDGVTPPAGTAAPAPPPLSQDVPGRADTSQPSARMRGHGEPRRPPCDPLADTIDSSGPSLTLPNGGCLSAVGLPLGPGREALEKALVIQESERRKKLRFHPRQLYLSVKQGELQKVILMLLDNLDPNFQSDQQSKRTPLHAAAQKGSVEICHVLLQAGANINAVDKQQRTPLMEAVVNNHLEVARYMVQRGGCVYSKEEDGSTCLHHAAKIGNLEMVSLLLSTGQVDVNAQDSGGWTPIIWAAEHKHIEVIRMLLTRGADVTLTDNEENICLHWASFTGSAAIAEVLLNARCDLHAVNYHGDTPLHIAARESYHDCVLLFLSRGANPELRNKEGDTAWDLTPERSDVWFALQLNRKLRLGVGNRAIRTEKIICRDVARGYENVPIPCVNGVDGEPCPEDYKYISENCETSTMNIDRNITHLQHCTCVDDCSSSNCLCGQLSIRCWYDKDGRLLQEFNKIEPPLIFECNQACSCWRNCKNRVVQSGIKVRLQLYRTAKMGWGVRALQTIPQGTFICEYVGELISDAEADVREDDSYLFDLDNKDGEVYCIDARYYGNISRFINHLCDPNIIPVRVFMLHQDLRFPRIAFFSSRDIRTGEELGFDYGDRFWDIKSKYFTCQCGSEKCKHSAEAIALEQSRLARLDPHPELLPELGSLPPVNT

[20] = target: Protein arginine N-methyltransferase 5 (Homo sapiens) (UniProt O14744); experiment: Inhibition of human PRMT5 using biotin-tagged Histone H4 and 3H-SAM as substrate at 10 uM incubated for 1 hrs by TopCount scintillation proximity assay relative to control; outline: as §1
[21] = organism: Homo sapiens; experiment: Inhibition of human EZH2 using biotin-tagged Histone H3 and 3H-SAM as substrate at 10 uM incubated for 1 hrs by TopCount scintillation proximity assay relative to control; outline: as §1

Q: Which inhibition [1] does the source give for `Cc1c(C(=O)/C=C/c2ccc(O)c([N+](=O)[O-])c2)c(C#N)c2n1CCC2` here?
A: Its inhibition is < 50%.

Q: What about the inhibition [2] of the same compound?
A: Its inhibition is < 50%.

Q: What about the inhibition [3] of the same compound?
A: Its inhibition is < 50%.

Q: What about the Activity [4] of the same compound?
A: Its Activity is “Not Active”.

Q: And the inhibition [5]?
A: The inhibition was < 50%.

Q: And the inhibition [6]?
A: Its inhibition is < 50%.

Q: What about the inhibition [7] of the same compound?
A: Its inhibition is < 50%.

Q: What about the inhibition [8] of the same compound?
A: The inhibition was < 50%.

Q: And the inhibition [9]?
A: Its inhibition is “Active”.

Q: What about the IC50 [10] of the same compound?
A: The IC50 was 50 µM.

Q: What about the inhibition [11] of the same compound?
A: The inhibition was < 50%.

Q: And the inhibition [12]?
A: Its inhibition is < 50%.

Q: What about the inhibition [13] of the same compound?
A: The inhibition was < 50%.

Q: And the inhibition [14]?
A: Its inhibition is “Active”.

Q: What about the inhibition [15] of the same compound?
A: The inhibition was < 50%.

Q: What about the inhibition [16] of the same compound?
A: Its inhibition is < 50%.

Q: What about the inhibition [17] of the same compound?
A: The inhibition was < 50%.

Q: And the inhibition [18]?
A: Its inhibition is “Active”.

Q: And the inhibition [19]?
A: Its inhibition is < 50%.

Q: And the inhibition [20]?
A: Its inhibition is < 50%.

Q: What about the inhibition [21] of the same compound?
A: The inhibition was < 50%.

From ChEMBL document CHEMBL5338825, “Structure-Based Discovery of Inhibitors of the SARS-CoV-2 Nsp14 N7-Methyltransferase” (J Med Chem, 2023)
